Assay results as given in article PMC7857643 (ACS chemical biology, 2016).
Residue numbers refer to the chain shown, from its start. Values joined by “and” are separate entries in the source; they are usually repeats but may differ in a detail not shown here. Equal values may be shown once.

Assays:
[1] = system: DU145 prostate cancer cells; assay: Cell viability / drug combination with etoposide in DU145 cells; format: cell-based, human
[2] = target: T1, recombinant human TDP2 (REC hTDP2) (Homo sapiens, UniProt O95551); assay: Recombinant TDP2 assay; format: biochemical
T1 sequence (O95551 1-362): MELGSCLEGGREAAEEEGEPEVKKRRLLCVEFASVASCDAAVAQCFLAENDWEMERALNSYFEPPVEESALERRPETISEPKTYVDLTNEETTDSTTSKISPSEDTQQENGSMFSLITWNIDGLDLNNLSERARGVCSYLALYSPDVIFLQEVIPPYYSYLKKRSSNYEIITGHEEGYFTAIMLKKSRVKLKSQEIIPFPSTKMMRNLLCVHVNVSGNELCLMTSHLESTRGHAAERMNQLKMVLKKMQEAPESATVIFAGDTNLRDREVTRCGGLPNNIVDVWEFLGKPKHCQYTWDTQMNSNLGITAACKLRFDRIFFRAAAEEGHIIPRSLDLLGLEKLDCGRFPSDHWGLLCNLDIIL

[3] = system: DT40 avian lymphoblastoid cells; assay: Drug combination with etoposide in DT40 cells; format: cell-based, chicken
[4] = target: native endogenous avian TDP2 in DT40 whole cell extracts (Gallus gallus, UniProt F1NW29); assay: TDP2 assay with DT40 whole cell extracts; format: biochemical, chicken; settings: Supporting Information Figure 1
Sequence of native endogenous avian TDP2 in DT40 whole cell extracts (F1NW29 whole entry): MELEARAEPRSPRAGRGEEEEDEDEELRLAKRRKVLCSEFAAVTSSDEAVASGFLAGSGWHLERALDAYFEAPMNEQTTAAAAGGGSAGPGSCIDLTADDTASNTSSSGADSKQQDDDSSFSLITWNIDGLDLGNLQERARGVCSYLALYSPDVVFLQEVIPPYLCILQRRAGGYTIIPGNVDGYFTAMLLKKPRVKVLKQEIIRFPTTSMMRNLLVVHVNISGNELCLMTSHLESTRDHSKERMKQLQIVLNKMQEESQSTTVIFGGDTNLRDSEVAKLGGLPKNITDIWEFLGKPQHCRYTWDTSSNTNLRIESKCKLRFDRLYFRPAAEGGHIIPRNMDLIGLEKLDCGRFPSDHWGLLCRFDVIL

[5] = target: T2, recombinant human TDP2 (Homo sapiens, UniProt O95551); assay: Kinetics experiments; format: biochemical
T2 sequence (O95551 1-362): T1 sequence (O95551 1-362)
Method in brief: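 Recombinant TDP2 at 10 pM was incubated at RT with 5, 10, 20 or 800 nM unlabeled TY19 substrate, spiked with 1 nM 32P-labeled TY19, with 0, 30, 50 or 150 nM test compound. Time-course reactions were resolved on 16% denaturing PAGE. Initial velocities from linear fits went into a Lineweaver–Burk plot.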

[6] = system: TK6 TDP2 KO cells; assay: Drug combination with etoposide in TK6 TDP2 KO cells; format: cell-based, human
[7] = target: T3, mTDP2 5M (Q278R, I281T, K282R, P318T, Y321C) (Mus musculus, UniProt Q9JJX7, I281T/K282R/P318T/Q278R/Y321C); assay: Recombinant TDP2 assay, mouse TDP2 5M mutant; format: biochemical
T3 sequence (Q9JJX7 1-370 Q278R/I281T/K282R/P318T/Y321C): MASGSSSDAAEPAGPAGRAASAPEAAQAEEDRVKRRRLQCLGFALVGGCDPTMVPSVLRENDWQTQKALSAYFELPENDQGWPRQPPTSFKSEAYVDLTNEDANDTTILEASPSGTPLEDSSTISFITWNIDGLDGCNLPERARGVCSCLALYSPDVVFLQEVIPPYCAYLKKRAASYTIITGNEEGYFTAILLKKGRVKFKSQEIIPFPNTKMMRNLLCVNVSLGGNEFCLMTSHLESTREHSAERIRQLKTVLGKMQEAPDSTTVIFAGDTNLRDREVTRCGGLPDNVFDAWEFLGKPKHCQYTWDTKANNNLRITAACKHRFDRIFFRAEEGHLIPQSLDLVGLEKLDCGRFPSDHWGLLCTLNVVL

[8] = system: TK6 human lymphoblastoid cells (TK6 WT); assay: Drug combination with etoposide in TK6 cells; format: cell-based; settings: increasing concentrations of ETP
Method in brief: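 TK6 wild-type lymphoblastoid cells seeded at 10,000 cells/well and exposed continuously to the test compound combined with increasing etoposide concentrations for 72 h, in triplicate. ATPlite luminescence read at 72 h after 5 min incubation. Viability was expressed as a percentage of the ATP level in untreated cells.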

[9] = system: zebrafish TDP2 (zTDP2); assay: Recombinant TDP2 assay, zebrafish TDP2; format: biochemical, D. rerio; settings: full-length zebrafish TDP2
[10] = system: C. elegans TDP2 (cTDP2); assay: Recombinant TDP2 assay, C. elegans TDP2; format: biochemical; settings: full-length C. elegans TDP2
[11] = system: DT40 TDP2 KO cells; assay: Drug combination with etoposide in DT40 TDP2 KO cells; format: cell-based, chicken
Method in brief: (§1)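 DT40 cells (TDP2-knockout, with or without human TDP2 complementation) seeded at 200 cells/well and exposed continuously to the test compound plus etoposide (or camptothecin) across concentration ranges for 72 h, in triplicate. Viability read at 72 h by ATPlite luminescence after 5 min. Viability was the ATP level of treated cells over untreated cells × 100.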

[12] = target: T4, mTDP2 WT (Mus musculus, UniProt Q9JJX7); assay: Recombinant TDP2 assay, mouse TDP2 wild type; format: biochemical
T4 sequence (Q9JJX7 1-370): T3 sequence (Q9JJX7 1-370 Q278R/I281T/K282R/P318T/Y321C) with R278Q, T281I, R282K, T318P, C321Y

[13] = system: DT40 hTDP2 cells; assay: Drug combination in TDP2 knockout DT40 cells complemented with human TDP2; format: cell-based, chicken
Method in brief: as §1

[14] = target: T5, human cellular TDP2 in HT29 whole cell extracts (Homo sapiens, UniProt O95551); assay: TDP2 assay with whole cell extracts from HT29 cells; format: biochemical; settings: Supporting Information Figure 1
T5 sequence (O95551 1-362): T1 sequence (O95551 1-362)
Method in brief: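 1 × 10^7 human cells were lysed 15 min on ice and spun at 12,000g for 10 min; protein was measured and extracts were stored at −80 °C. Extract at 10–20 μg/mL (30–40% cleavage) was incubated with 1 nM 32P-labeled 5′-phosphotyrosyl 18-mer DNA and test compound for 15 min at RT in pH 7.5 Tris/KCl/MgCl2 buffer. Products were run on 16% denaturing PAGE and quantified by densitometry.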

[15] = target: T6, mTDP2 8M (5M + E242G, S244A, R316G) (Mus musculus, UniProt Q9JJX7, E242G/I281T/K282R/P318T/Q278R/R316G/S244A/Y321C); assay: Recombinant TDP2 assay, mouse TDP2 8M mutant; format: biochemical; settings: IC50 mTDP2 8M, mouse TDP2 with eight human mutations
T6 sequence (Q9JJX7 1-370 E242G/S244A/Q278R/I281T/K282R/R316G/P318T/Y321C): T3 sequence (Q9JJX7 1-370 Q278R/I281T/K282R/P318T/Y321C) with E242G, S244A, R316G

[16] = target: T7, mTDP2 9M (8M + H323L) (Mus musculus, UniProt Q9JJX7, E242G/H323L/I281T/K282R/P318T/Q278R/R316G/S244A/Y321C); assay: biochemical
T7 sequence (Q9JJX7 1-370 E242G/S244A/Q278R/I281T/K282R/R316G/P318T/Y321C/H323L): T3 sequence (Q9JJX7 1-370 Q278R/I281T/K282R/P318T/Y321C) with E242G, S244A, R316G, H323L

**Q.** With `COc1cc([C@@H]2c3cc4c(cc3[C@@H](O[C@@H]3O[C@@H]5CO[C@@H](C)O[C@H]5[C@H](O)[C@H]3O)[C@H]3COC(=O)[C@H]23)OCO4)cc(OC)c1O` [ETP, etoposide, reference compound] as the compound, how does the “cells killed by ETP by itself” value ([1]; 1 μM ETP alone) read?
**A.** around 50%

**Q.** Which “decrease of potency against hTDP2” value ([2]; 4 relative to 2 (cyano replaced by chloro)) does the source give for `O=c1nc2n(-c3ccc(O)cc3)c3cc(Cl)ccc3cc-2c(=O)[nH]1` [Compound 4, 8-Chloro-10-(4-hydroxyphenyl)pyrimido[4,5-b]quinoline-2,4-dione] here?
**A.** 27 fold

**Q.** `O=c1nc2n(-c3ccccc3)c3ccccc3cc-2c(=O)[nH]1` [Compound 5, 10-Phenylpyrimido[4,5-b]quinoline-2,4(3H,10H)-dione] was tested. Which “additional loss of potency against hTDP2” value ([2]; 5 relative to 4 (chloro removed)) did it give?
**A.** 18 fold

**Q.** `N#Cc1ccc2cc3c(=O)[nH]c(=O)nc-3n(-c3cccc(-c4nnn[nH]4)c3)c2c1` [Compound 1, 2,4-Dioxo-10-[3-(1H-tetrazol-5-yl)phenyl]pyrimido[4,5-b]-quinoline-8-carbonitrile] was tested. Which “synergy with ETP” value [3] did it give?
**A.** showed synergy

**Q.** And the “activity against native endogenous avian TDP2 in DT40 whole cell extracts” value [4]?
**A.** active

**Q.** And the kcat ([5]; 30 nM of 1)?
**A.** 2.75 s⁻¹

**Q.** And the kcat ([5]; 50 nM of 1)?
**A.** 2.71 s⁻¹

**Q.** And the kcat ([5]; 150 nM of 1)?
**A.** 3.03 s⁻¹

**Q.** What about the “mode of inhibition of hTDP2” value ([5]; Lineweaver double-reciprocal plot) of the same compound?
**A.** competitive inhibitor

**Q.** And the “synergy with ETP” value [6]?
**A.** synergy was not observed

**Q.** And the IC50 [7]?
**A.** 1200 ± 100 nM

**Q.** And the “combination effect with ETP” value [8]?
**A.** supra-additive effect

**Q.** And the “resistance of zTDP2 to the drug” value [9]?
**A.** at least 3 orders of magnitude

**Q.** And the “resistance of cTDP2 to the drug” value [10]?
**A.** at least 3 orders of magnitude

**Q.** What about the “synergy with ETP” value [1] of the same compound?
**A.** synergistic effect

**Q.** And the “combination effect with ETP” value ([1]; 5 μM ETP)?
**A.** supra-additive effect

**Q.** What about the “cells killed in combination with ETP” value ([1]; 1 in combination with 1 μM of ETP) of the same compound?
**A.** over 90%

**Q.** And the cytotoxicity by itself ([1]; up to 50 μM, 72 h)?
**A.** not cytotoxic

**Q.** And the “synergy with ETP” value [11]?
**A.** synergy was greatly reduced

**Q.** What about the IC50 [12] of the same compound?
**A.** > 111000 nM

**Q.** What about the synergy with camptothecin ([13]; ETP replaced by camptothecin, Supporting Information Figure 4) of the same compound?
**A.** not observed

**Q.** And the “synergy with ETP” value ([13]; increasing concentrations of ETP)?
**A.** synergistic effect

**Q.** What about the “activity against human cellular TDP2 in HT29 whole cell extracts” value [14] of the same compound?
**A.** confirmed

**Q.** And the IC50 [15]?
**A.** 710 nM and 580 nM

**Q.** What about the IC50 [16] of the same compound?
**A.** 29 ± 10 nM

**Q.** How did the “synergy with ETP” value [1] turn out when `N#Cc1ccc2cc3c(=O)[nH]c(=O)nc-3n(-c3ccccc3)c2c1` [Compound 3, 2,4-Dioxo-10-phenyl-pyrimido[4,5-b]quinoline-8-carbonitrile] was run?
**A.** synergistic effect
